NTR1 agonist: activates human neurotensin receptor 1; activation, % at 20 µM; P30989; actives 0.17% (n = 330,000); NTR1-U2OS beta-arrestin-GFP spot imaging, agonist mode; AID 493036;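 active = activation at or above 40% of the spot to cytoplasm intensity ratio, with at least 20 cells analyzed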;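 also: 0% = DMSO without peptide and 100% = 100 nM NTR1 peptide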
Target sequence (P30989 whole entry, looked up): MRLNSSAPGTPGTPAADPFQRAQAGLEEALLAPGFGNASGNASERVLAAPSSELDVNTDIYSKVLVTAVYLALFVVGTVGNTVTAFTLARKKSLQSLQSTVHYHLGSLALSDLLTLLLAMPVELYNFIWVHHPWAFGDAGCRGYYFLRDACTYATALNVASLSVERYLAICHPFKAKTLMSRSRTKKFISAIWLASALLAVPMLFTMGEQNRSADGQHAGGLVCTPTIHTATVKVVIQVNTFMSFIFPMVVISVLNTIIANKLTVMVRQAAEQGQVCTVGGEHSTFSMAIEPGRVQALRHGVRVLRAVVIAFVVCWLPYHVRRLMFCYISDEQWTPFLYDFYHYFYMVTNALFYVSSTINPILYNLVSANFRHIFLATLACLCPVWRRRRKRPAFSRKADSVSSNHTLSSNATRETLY
CHO parental Ca: signal in parental CHO cells, OX1R antagonist counter-screen | inhibition, % at 5.6 µM | parental CHO-K1, ATP-induced calcium, Fluo-8 fluorescence | actives 0.63% (n = 330,000);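 active = inhibition above that plate's mean sample inhibition plus 3 SD, cut at about 26% in these data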;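 also: 0% = ATP-challenged DMSO wells and 100% = DMSO wells without ATP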
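Assay system – parental CHO cells · Reagent – ATP stimulus · Detection – intracellular calcium via Fluo-8 no-wash fluorescent dye · Evaluation – percent inhibition of ATP-evoked calcium rise, normalized to controls · Controls – ATP wells versus no-ATP DMSO wells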
TAAR1 ag: human TAAR1 agonism; Q96RJ0; CHO RD-HGA16 TAAR1, Fluo-8 calcium fluorescence; vehicle wells 0%, saturating PEA agonist 100%; activation, % at 3 µM; actives 0.99% (n = 360,000);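 active = activation above the mean activation of all test compounds in the run plus 3 SD, cut at about 38% in these data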
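Assay system – CHO-derived RD-HGA16 cells with stable Gα16 and human TAAR1 · Compound dosing – one-point dosing at 3 µM (nominal) · Incubation – 17-24 h seeding, 75 min 37 °C dye, 30 min RT · Measured by – kinetic Fluo-8 calcium fluorescence · Control set – DMSO vehicle as 0%, PEA at EC100 as 100% · Repeats – single well for each compound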
TAAR1 antagonist: human TAAR1 antagonism; Q96RJ0; CHO RD-HGA16 TAAR1, Fluo-8 calcium fluorescence, antagonist; inhibition, % at 3 µM; actives 1.5% (n = 360,000);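 active = inhibition above a per-plate cutoff, the mean inhibition of test compounds on that plate plus 3 SD, cut at about 49% in these data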;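 also: 0% = DMSO plus EC80 beta-PEA response and 100% = DMSO alone without agonist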
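System: CHO RD-HGA16 cells bearing hTAAR1. Reagent: EC80 β-phenethylamine stimulus. Schedule: seeding 17-24 h prior, 75-min 37 °C, 30-min RT dye loading. Signal: Fluo-8 intracellular calcium dye fluorescence, real-time kinetic reads. Read-out: % inhibition from peak post-agonist over basal fluorescence ratio. Benchmarks: vehicle wells and EC80 agonist wells. Replicates: n of 1.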
OX1R antag-1: blocks the human orexin 1 receptor | O43613 | OX1R-expressing cells, FRET antagonist read-out | inhibition, % at 6.6 µM | actives 1.8% (n = 330,000) | AID 485270; in the data active = inhibition mostly above about 38%, no sharp cut-off; inactive = mostly below about 40%;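 also: 0% = agonist challenge alone and 100% = reference antagonist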
OX1R antag-2: antagonists of human orexin 1 receptor | AID 434989 | CHO/OX1R cells, Fluo-8 calcium fluorescence, orexin A | O43613 | inhibition, % at 5 µM | actives 0.43% (n = 330,000);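 active = inhibition above its plate's threshold, mean inhibition of all tested compounds on the plate plus 3 SD, cut at about 37% in these data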;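 also: 0% = orexin A challenge wells and 100% = SB-334867-A antagonist wells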
* marks the source's active call; other numbers are inactive results; nt = not tested or not shown. Sampled rows, rich in hits. Any-hit rate of the full collection: about 4%.

SMILES	NTR1 agonist	CHO parental Ca	TAAR1 ag	TAAR1 antagonist	OX1R antag-1	OX1R antag-2
COc1cc(OC)c(/C=C2\C(=O)Nc3ccccc32)c(OC)c1	5	-8	5	14	41*	-14
O=C(O)c1ccc(Sc2ccccn2)c([N+](=O)[O-])c1	0	-3	3	-1	57	-6
O=C(c1ccc(F)cc1)C1CCN(CCn2c(=S)[nH]c3ccccc3c2=O)CC1	0	-17	nt	nt	15	-13
NC(=O)c1cc2ccccc2o/c1=N\NC(=O)c1ccncc1	1	-7	-1	-14	69*	-14
Cc1ccc(S(=O)(=O)CC(N)=O)cc1	-1	70*	8	-7	26	-7
CC[C@H](C)[C@H]1CNC(=O)C(=O)N1CC1CCN(CC(C)C)CC1	nt	nt	1	-1	nt	nt
CC1CCCN(C(=O)CNC(=O)c2sc3ccccc3c2Cl)C1 (stereo not given)	3	nt	-3	-14	nt	nt
CCCCn1cc(C(=O)c2cc(Br)ccc2O)cc(C#N)c1=O	0	29	9	2	51	44*
COc1ccc(N(CC(=O)NCCSc2ccccn2)S(=O)(=O)c2ccccc2)cc1Cl	2	-21	9	18	19	-23
CCC(=O)N1CC2(CC(c3cccc([N+](=O)[O-])c3)=NO2)C[C@H]1C(=O)NCC(N)=O (stereo not given in full)	6	-5	10	-5	66*	0
C=C1CCC2C(C)(C)[C@@H](O)CC[C@@]2(C)[C@@H]1COc1ccc2ccc(=O)oc2c1 (stereo not given in full)	39	-1	31	38	15	16
CCCCOCC1CN(CCCC)S(=O)(=O)c2c(Oc3ccc(C(C)C)cc3)cccc2O1 (stereo not given)	nt	nt	5	-15	nt	nt
CCOC(=O)C1=C(CSc2nc3ccccc3s2)NC(=O)NC1c1cc(C)ccc1C (stereo not given)	11	-29	-1	1	49*	27
COc1ccc(F)cc1-c1cc(NC=O)c2ncc(-c3cc(OC)c(OC)c(OC)c3)n2c1	nt	nt	48*	77*	nt	nt
COc1cc(NC(=O)C[n+]2ccc(C(=O)c3ccccc3)cc2)cc(OC)c1	0	0	-3	5	43*	5
O=[N+]([O-])c1c(Nc2ccc(Br)cc2)ccc2nonc12	-1	-4	3	-12	13	-10
C[C@H](CO)N1C[C@H](C)[C@@H](CN(C)S(=O)(=O)c2ccc(F)cc2)Oc2c(NS(=O)(=O)c3ccccc3)cccc2C1=O	0	-16	3	3	-2	-34
O=C(CN1C(=O)c2ccc([N+](=O)[O-])cc2C1=O)Nc1nccs1	-1	-13	5	-15	22	-8
CCCCN1CC[C@H]2C=CC[C@@H](C(=O)NCCc3ccccc3)[C@H]2C1=O	1	-10	14	1	40	-6
C=CCN1[C@@H](C)[C@H](c2ccccc2)Oc2cccc(N3CCCC(C)C3)c2S1(=O)=O (stereo not given in full)	nt	nt	16	-25	nt	nt
CC1CC(C)CN(CCCNC(=O)C2CCN(c3ncnc4c3sc3cccc(F)c34)CC2)C1 (stereo not given)	0	-28	nt	nt	55*	-5
CC1CCc2c(sc(NC(=O)c3cccn3C)c2C(N)=O)C1 (stereo not given)	6	-17	1	-4	16	-30
O=C(c1ccc(NC(=S)NCc2ccc(Cl)cc2)cc1)N1CCCCC1	4	-5	44*	17	-7	-4
CCCCN1CC[C@H]2C=CC[C@@H](C(=O)Nc3nccs3)[C@H]2C1=O	0	-19	11	-1	26	-16
O=C(N/C(=C/c1cccc([N+](=O)[O-])c1)C(=O)N1CCOCC1)c1ccc(Br)cc1	1	-4	10	-35	12	-19
C[n+]1ccc(/C=N/Nc2nc(Cl)c(C#N)c(Cl)c2Cl)cc1	-1	-7	4	4	54*	0
NS(=O)(=O)c1ccc(N=Nc2ccc(=O)[nH]c2O)cc1	nt	6	6	-3	74*	-17
